Calls of active or inactive are those of the source. The calls are words filed in the database; no cut-off is given here.
How the values were obtained:
[1] = Tmax in Wistar rat at 10 mg/kg, po administered via gavage by LC-MS/MS analysis; format: ADME, organism-based; conditions: in vivo
Summary of the method: (§1)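 Male Wistar rats, n = 4; oral dose 10 mg/kg as suspension in 1% Tween 80 with 0.5% w/v NaCMC; values are means.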

[2] = biological target: T1, Adenosine receptor A3 (Homo sapiens) (UniProt P0DMS8); experiment: Displacement of [3H]-HEMADO from human A3 receptor expressed in HEK293 cell membranes at 10 uM after 90 mins radioligand binding assay
T1 sequence (whole entry): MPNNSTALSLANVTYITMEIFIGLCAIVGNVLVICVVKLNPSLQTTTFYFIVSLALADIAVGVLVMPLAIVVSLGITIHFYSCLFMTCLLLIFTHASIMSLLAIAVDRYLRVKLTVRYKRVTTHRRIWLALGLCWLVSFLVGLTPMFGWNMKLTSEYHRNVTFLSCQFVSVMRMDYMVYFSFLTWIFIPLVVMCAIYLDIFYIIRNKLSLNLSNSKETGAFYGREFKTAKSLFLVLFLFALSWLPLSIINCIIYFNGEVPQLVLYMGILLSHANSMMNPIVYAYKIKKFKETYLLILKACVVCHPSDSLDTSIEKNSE
Summary of the method: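 Membranes from HEK-293 cells overexpressing human A3 receptor; points in triplicate; highest concentration tested 10 µM.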

[3] = Systemic clearance in Wistar rat at 3 mg/kg, iv by LC-MS/MS analysis; format: ADME, organism-based; conditions: in vivo
Summary of the method: (§2)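 Male Wistar rats, n = 4; iv dose 3 mg/kg in 10% NMP, 10% Cremophor EL, acetate buffer pH 4.2 q.s.; values are means.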

[4] = Protein binding in mouse plasma; format: ADME, cell-free; conditions: read-out: PPB (converted)
[5] = test system: Rattus norvegicus; experiment: Protection against L-DOPA-induced dyskinesias in 6-OHDA-lesioned Wistar rat model of parkinson's disease assessed as reduction in abnormal involuntary movements at 0.3 to 3 mg/kg, po administered twice daily for 21 days measured every 7 days; format: functional, organism-based
Summary of the method: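 6-OHDA-lesioned rats given oral test compound (0.3-3 mg/kg) with L-DOPA, repeated daily; abnormal involuntary movements scored; mean ± SEM, n=6-7.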

[6] = biological target: Cytochrome P450 2C9 (Homo sapiens, UniProt P11712); experiment: Inhibition of CYP2C9 (unknown origin); format: ADME
[7] = Permeability across basolateral to apical side in human Caco2 cells; format: ADME, cell-based; conditions: caco-2
[8] = Terminal half-life in Wistar rat at 3 mg/kg, iv by LC-MS/MS analysis; format: ADME, organism-based; conditions: in vivo, read-out: beta t1/2 (converted); summary of the method: as §2
[9] = biological target: T2, Adenosine receptor A2a (Homo sapiens, UniProt P29274); experiment: Antagonist activity at human A2A receptor expressed in HEK293 cell membranes assessed as reduction in CGS-21680-induced cAMP level pretreated for 15 mins followed by CGS-21680 addition measured after 30 mins by HTRF assay; format: functional, cell-based
Summary of the method: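 HTRF-based cAMP functional assay; each compound tested at 12 concentrations, every point in triplicate; Ki given as mean of two independent experiments (n=2).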

[10] = AUC (0 to t) in Wistar rat at 3 mg/kg, iv by LC-MS/MS analysis; format: ADME, organism-based; conditions: in vivo
[11] = Ratio of AUC (0 to 4 hrs) in Wistar rat brain to plasma at 3 mg/kg, iv by LC-MS/MS analysis; format: ADME, organism-based; conditions: read-out: Ratio AUC
[12] = test system: HepG2; experiment: Cytotoxicity against human HepG2 cells after 24 hrs by MTT assay; format: cell-based; conditions: HepG2, 24 h
[13] = Metabolic stability in dog liver microsomes assessed as metabolic rate; format: ADME, Canis lupus familiaris, microsome
Summary of the method: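 Liver microsomes (mouse, rat, dog, human) at 0.125 mg/mL protein; metabolic rate expressed as nmol/min/mg.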

[14] = biological target: hERG (Homo sapiens, UniProt Q12809); experiment: Inhibition of human ERG at 3 uM relative to control
[15] = biological target: T2, Adenosine receptor A2a; experiment: Displacement of [3H]ZM241385 from human A2A receptor expressed in HEK293 cell membranes after 90 mins radioligand binding assay
Summary of the method: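 Membranes from HEK-293 cells overexpressing the relevant human adenosine receptor subtype; all points in triplicate; Ki derived from 8-concentration IC50 curves.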

[16] = biological target: T3, Cytochrome P450 1A2 (Homo sapiens, UniProt P05177); experiment: Inhibition of CYP1A2 (unknown origin); format: ADME
T3 sequence (P05177 whole entry): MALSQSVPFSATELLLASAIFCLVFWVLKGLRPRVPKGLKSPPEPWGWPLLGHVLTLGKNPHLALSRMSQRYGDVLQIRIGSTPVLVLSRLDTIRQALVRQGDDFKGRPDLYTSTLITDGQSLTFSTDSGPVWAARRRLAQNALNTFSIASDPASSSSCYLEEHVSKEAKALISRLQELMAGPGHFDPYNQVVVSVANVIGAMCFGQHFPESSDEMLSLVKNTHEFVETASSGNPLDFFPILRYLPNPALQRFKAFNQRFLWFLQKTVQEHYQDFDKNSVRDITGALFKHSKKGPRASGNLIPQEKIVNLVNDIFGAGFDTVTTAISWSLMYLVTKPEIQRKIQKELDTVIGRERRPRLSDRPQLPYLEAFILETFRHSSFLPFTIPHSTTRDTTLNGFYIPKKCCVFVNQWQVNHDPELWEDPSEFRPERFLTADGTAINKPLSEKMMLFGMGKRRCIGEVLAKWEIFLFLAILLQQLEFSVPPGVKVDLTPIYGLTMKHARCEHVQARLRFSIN

[17] = Cmax in Wistar rat at 10 mg/kg, po administered via gavage by LC-MS/MS analysis; format: ADME, organism-based; design: dose 10 mg/kg, route oral; conditions: in vivo; summary of the method: as §1
[18] = organism: Homo sapiens; experiment: Selectivity ratio of Ki for displacement of [3H]-HEMADO from human A3 receptor expressed in HEK293 cell membranes to Ki for displacement of [3H]ZM241385 from human A2A receptor expressed in HEK293 cell membranes
Summary of the method: (§3)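 Radioligand binding used membranes from HEK-293 cells overexpressing each human adenosine receptor isoform. Points were run in triplicate, and 8-concentration IC50 curves were plotted to give Ki. The selectivity value is the Ki at the off-target isoform divided by the Ki at hA2A.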

[19] = test system: Mus musculus; experiment: Antidepressant-like activity in po dosed mouse assessed as reduction in immobility time treated 1 hr prior to testing measured for 6 mins by tail suspension test
[20] = organism: Homo sapiens; experiment: Selectivity ratio of Ki for displacement of [3H]-DPCPX from human A1 receptor expressed in HEK293 cell membranes to Ki for displacement of [3H]ZM241385 from human A2A receptor expressed in HEK293 cell membranes; summary of the method: as §3

T2 sequence (P29274 whole entry): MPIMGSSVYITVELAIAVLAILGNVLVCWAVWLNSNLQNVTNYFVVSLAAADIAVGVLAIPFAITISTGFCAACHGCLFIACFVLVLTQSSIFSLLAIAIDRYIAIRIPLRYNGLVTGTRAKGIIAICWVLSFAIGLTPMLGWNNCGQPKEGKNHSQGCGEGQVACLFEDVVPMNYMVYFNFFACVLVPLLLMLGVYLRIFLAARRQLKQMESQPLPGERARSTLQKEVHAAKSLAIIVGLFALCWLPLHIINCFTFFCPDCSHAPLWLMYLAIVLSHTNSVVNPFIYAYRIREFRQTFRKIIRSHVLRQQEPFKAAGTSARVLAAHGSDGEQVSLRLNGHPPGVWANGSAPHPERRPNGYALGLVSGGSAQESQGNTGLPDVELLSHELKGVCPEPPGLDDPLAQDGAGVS
Chain of Cytochrome P450 2C9 (P11712 whole entry): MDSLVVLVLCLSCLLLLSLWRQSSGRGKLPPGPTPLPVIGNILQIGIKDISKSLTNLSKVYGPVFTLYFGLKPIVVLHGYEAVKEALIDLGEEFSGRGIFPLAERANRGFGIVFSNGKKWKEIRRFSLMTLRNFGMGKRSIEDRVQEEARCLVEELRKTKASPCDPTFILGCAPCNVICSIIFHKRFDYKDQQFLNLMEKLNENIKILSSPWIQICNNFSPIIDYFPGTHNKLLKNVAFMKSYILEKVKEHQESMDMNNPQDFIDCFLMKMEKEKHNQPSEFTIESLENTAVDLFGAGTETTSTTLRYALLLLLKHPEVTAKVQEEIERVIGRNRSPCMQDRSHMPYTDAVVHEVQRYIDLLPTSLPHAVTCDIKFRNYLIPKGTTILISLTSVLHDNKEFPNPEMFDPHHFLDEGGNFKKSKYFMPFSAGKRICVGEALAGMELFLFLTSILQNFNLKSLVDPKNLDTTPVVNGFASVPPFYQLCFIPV
Chain of hERG (Q12809 whole entry): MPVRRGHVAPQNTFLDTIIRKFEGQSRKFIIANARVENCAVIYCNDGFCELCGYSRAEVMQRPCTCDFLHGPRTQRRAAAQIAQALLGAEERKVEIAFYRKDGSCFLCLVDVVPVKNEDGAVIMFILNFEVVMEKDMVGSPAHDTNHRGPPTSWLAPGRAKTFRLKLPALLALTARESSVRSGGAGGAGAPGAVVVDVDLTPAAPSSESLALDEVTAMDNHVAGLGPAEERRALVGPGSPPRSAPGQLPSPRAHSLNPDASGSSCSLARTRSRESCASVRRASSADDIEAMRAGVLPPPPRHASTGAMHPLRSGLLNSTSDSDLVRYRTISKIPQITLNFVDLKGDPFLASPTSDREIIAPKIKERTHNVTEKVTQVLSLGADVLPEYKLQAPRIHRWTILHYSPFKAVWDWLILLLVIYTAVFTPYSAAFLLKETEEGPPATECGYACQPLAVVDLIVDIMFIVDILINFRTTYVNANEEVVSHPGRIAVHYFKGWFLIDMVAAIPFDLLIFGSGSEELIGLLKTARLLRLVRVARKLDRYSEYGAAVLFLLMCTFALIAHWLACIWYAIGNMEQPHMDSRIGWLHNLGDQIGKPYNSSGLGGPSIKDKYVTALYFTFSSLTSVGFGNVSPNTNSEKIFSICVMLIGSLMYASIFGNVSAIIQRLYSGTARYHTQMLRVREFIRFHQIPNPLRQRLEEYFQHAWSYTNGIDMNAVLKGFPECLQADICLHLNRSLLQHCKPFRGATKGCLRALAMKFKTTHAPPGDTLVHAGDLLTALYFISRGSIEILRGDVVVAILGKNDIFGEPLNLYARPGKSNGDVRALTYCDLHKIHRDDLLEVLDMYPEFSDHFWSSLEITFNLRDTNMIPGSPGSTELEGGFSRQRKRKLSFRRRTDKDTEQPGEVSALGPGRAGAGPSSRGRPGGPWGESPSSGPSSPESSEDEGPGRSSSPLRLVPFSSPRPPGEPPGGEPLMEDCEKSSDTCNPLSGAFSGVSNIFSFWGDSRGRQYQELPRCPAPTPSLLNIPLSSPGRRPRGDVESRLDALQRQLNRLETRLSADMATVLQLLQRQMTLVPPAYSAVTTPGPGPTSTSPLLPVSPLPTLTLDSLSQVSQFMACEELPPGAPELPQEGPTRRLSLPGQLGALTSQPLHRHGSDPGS

Tmax [1]: 48 min
inhibition [2]: inactive
clearance [3]: 45 mL/min/kg
fraction unbound [4]: 0.49
IC50 [6]: > 10 µM
permeability [7]: Permeable
half-life [8]: 60 min
Ki [9]: 0.4 nM
AUC(0-t) [10]: 3.6 µM·h
Kp [11]: 0.38
Drug metabolism [13]: 0.04 nmol/min/mg
Ki [15]: 1.5 nM
IC50 [16]: > 10 µM
Cmax [17]: 600 nM
Structure (SMILES): COCCOc1ccc(N2CCN(CCn3c(=O)n(C)c4c3nc(N)n3nc(-c5nccs5)nc43)CC2)cc1F
Activity [5]: Active
IC50 [12]: > 30 µM
inhibition at 3 µM [14]: 28%
Ratio Ki [18]: > 3000
ED50 [19]: 0.7 mg/kg
Ratio Ki [20]: > 1100

Reference: ChEMBL document CHEMBL4190330, “Discovery of Potent and Selective A2A Antagonists with Efficacy in Animal Models of Parkinson's Disease and Depression” (ACS Med Chem Lett, 2017)
